Results on one compound are retold here after ChEMBL document CHEMBL4017487, “Design and Synthesis of γ- and δ-Lactam M1 Positive Allosteric Modulators (PAMs): Convulsion and Cholinergic Toxicity of an M1-Selective PAM with Weak Agonist Activity” (J Med Chem, 2017).

≈ marks a conversion by molar mass, not a printed value.

Data set [1] can be described thus: Ratio of AUC in rat brain to plasma at 2 mg/kg, po or 0.5 mg/kg, iv administered as single bolus dose. The class given is ADME, organism-based. As to conditions: read-out: Ratio AUC; call rule not given here. Put shortly: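 Brain/plasma ratio computed from AUC of total drug in brain and total drug in plasma.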
A further data set concerns MDR1. The data set is described as follows: Efflux ratio of permeability from basolateral to apical side over apical to basolateral side in MDCK1 cells expressing MDR1. The class given is ADME, cell-based, Canis lupus familiaris. The settings on record: dog, MDCK-MDR1. Summed up: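 MDCKI-MDR1 cells (MDCK epithelial line transfected with MDR1/P-gp; from the NIH). Permeability measured as a rate in 10−6 cm/s in both directions; value is the BA/AB ratio.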

In data set [2] the target is T1, Muscarinic acetylcholine receptor M1 (Homo sapiens, UniProt P11229).
T1 sequence (P11229 whole entry): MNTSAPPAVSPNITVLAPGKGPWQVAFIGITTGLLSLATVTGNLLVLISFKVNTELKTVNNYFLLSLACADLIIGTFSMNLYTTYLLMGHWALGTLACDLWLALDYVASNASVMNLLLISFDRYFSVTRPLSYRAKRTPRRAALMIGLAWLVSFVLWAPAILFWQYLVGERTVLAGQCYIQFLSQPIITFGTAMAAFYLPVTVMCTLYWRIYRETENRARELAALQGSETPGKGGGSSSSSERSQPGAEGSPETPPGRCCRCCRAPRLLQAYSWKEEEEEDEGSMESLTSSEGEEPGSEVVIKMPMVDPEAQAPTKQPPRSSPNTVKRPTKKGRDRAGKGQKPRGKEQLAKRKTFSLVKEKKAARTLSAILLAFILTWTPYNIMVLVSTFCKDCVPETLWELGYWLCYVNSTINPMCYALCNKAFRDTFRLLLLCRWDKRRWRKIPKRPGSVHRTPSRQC
Kind of data set: Positive allosteric modulation of human muscarinic acetylcholine receptor M1 expressed in CHO cells assessed as increase in acetylcholine-induced calcium mobilization preincubated for 10 mins followed by acetylcholine addition by Fluo-8-AM dye based FLIPR assay. The class given is ADME, cell-based. Put shortly: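 M1 potentiation (PAM) format: calcium mobilization read on a FLIPR plate reader with an EC20 concentration of ACh present. EC50 is the geometric mean of at least three experiments.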
On the technique in general: Calcium flux is commonly read through the fluorescence of an indicator in the cells.

Data set [3] addresses T1, Muscarinic acetylcholine receptor M1. Kind of data set: Ratio of positive allosteric modulation of human muscarinic acetylcholine receptor M1 expressed in CHO cells assessed as increase in acetylcholine-induced beta-arrestin recruitment by measuring functional co-operativity with acetylcholine to Kb for human muscarinic acetylcholine receptor M1 expressed in CHO cells assessed as increase in beta-arrestin recruitment. In kind it is ADME, cell-based. (In general: Activated receptors often draw arrestin, which recruitment assays turn into a signal.)

The target is the same in data set [4]. Kind of data set: Displacement of [3H]PT-1284 human muscarinic acetylcholine receptor M1 expressed in CHO cell membranes after 90 mins scintillation counting method.
For data set [5], the system named is Canis familiaris. The data set is described as follows: Cholinergic toxicity in dog assessed as salivation at 15 mg/kg, po administered as single dose using spray dried dispersion formulation after 1 hr. The class given is organism-based, Canis lupus familiaris. The settings on record: in vivo. Summed up: (§1)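 Dog single oral dose escalation: 1/sex at 5 mg/kg for each formulation; 1 female at 15 mg/kg. Spray-dried dispersion: 23% drug loading with 0.5% methylcellulose and 100 mM citrate buffer. Clinical signs timed in approximate hours postdose; unbound plasma Cmax.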

Data set [6] deals with Canis familiaris. The data set is described as follows: Cholinergic toxicity in dog assessed as soft stool at 5 mg/kg, po administered as single dose using spray dried dispersion formulation after 1.5 hrs. In kind it is organism-based, Canis lupus familiaris. The settings on record: in vivo. Summed up: as §1
Data set [7] addresses T2, Muscarinic acetylcholine receptor M2 (Homo sapiens, UniProt P08172).
T2 sequence (P08172 whole entry): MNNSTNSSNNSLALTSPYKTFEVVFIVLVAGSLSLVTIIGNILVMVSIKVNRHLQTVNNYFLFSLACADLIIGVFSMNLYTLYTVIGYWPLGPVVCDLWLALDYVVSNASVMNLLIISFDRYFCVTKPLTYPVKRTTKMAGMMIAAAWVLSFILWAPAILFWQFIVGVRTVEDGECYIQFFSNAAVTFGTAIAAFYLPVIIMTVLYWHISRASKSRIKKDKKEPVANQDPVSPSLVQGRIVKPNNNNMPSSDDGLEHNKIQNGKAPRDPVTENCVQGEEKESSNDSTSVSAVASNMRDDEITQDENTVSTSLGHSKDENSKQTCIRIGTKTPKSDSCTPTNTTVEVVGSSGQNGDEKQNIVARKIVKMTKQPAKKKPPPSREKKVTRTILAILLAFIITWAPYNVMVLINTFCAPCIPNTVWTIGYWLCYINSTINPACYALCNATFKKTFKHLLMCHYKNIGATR
The data set is described as follows: Agonist activity at human muscarinic acetylcholine receptor M2 expressed in CHO cells assessed as increase in cAMP accumulation after 2 hrs by cAMP-Glo assay. In kind it is cell-based. Summed up: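 Recombinant functional human M2–M5 assays, each run in agonist and PAM modes at concentrations up to 10 μM.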
A general note: cAMP levels reflect the balance of adenylyl cyclase and phosphodiesterase activity.

Data set [8] deals with Plasma. Kind of data set: Unbound plasma concentration in amphetamine-induced hyperlocomotion C57BL/6 mouse at 3.2 mg/kg, sc measured after 1 hr by LC-MS/MS analysis. In kind it is ADME, organism-based. The settings on record: in vivo. Put shortly: (§2)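 Satellite group of C57BL/6 mice from the amphetamine-stimulated locomotor study, N = 2/dose at 0.32, 1 and 3.2 mg/kg. Dosed sc as a solution in 10/90 Cremophor/water. Unbound plasma and brain concentrations measured at T = 1 h.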

The nature of data set [9]: Selectivity ratio of EC50 for human muscarinic acetylcholine receptor M5 expressed in CHO cells to EC50 for human muscarinic acetylcholine receptor M1 expressed in CHO cells. The class given is ADME, cell-based.
Data set [10] concerns Canis familiaris. Kind of data set: Cholinergic toxicity in dog assessed as circling behaviour at 5 mg/kg, po administered as single dose using spray dried dispersion formulation after 4.3 hrs. As to conditions: in vivo. The class given is organism-based, Canis lupus familiaris. Put shortly: as §1
Another data set concerns Mus musculus. Kind of data set: In vivo agonist activity at muscarinic acetylcholine receptor M1 in C57BL/6 mouse assessed as increase in IP1 accumulation in striatum at 1 to 10 mg/kg, sc measured after 2 hrs. In kind it is organism-based. Put shortly:
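C57BL/6 mice dosed with compound or vehicle, then ex vivo striatal IP1 and free brain concentration (Cb,u) measured. Data points are individual mice.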

The target of data set [11] is T1, Muscarinic acetylcholine receptor M1. The data set is described as follows: Agonist activity at human muscarinic acetylcholine receptor M1 expressed in CHO cells assessed as increase in calcium mobilization at 30 uM incubated for 10 mins by Fluo-8-AM dye based FLIPR assay relative to acetylcholine. In kind it is cell-based.
Data set [12] can be described thus: Intrinsic clearance in human liver microsomes. The class given is ADME, microsome. The settings on record: read-out: CLH.
Data set [13] relates to Canis familiaris. Kind of data set: Unbound Cmax in dog plasma at 5 mg/kg, po administered as single dose using hydroxypropyl cellulose/docusate sodium formulation. In kind it is ADME, organism-based, Canis lupus familiaris. As to conditions: in vivo. Summed up: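 Dogs given a single oral 5 mg/kg dose as a nanosuspension (hydroxypropyl cellulose SL, 0.05% docusate sodium in purified water), 1/sex. Unbound plasma Cmax and AUC determined, with clinical signs monitored at approximate hours postdose.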

Data set [14] has as its system Plasma. The data set is described as follows: Unbound plasma concentration in scopolamine-induced memory impairment Wistar rat model at 3.2 mg/kg, sc measured after 1.25 hrs by LC-MS/MS analysis. The class given is ADME, organism-based. The settings on record: in vivo. Summed up: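 Rats from a satellite group of the scopolamine (0.32 mg/kg) Morris water maze study, N = 2/dose. Dosed sc as a solution in 20% hydroxypropyl β-cyclodextrin. Compound concentrations measured in plasma only at T = 1.25 h.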

Data set [15] in a line: Thermodynamic solubility of the compound in FeSSIF at pH 6.3. As to conditions: read-out: Therm_solubility.
In a further data set the test system is Rattus norvegicus. The data set is described as follows: Unbound Cmax in rat plasma at 15 mg/kg, po administered as single dose. In kind it is ADME, organism-based. As to conditions: in vivo.
The next data set deals with Brain. Kind of data set: Unbound brain concentration in amphetamine-induced hyperlocomotion C57BL/6 mouse at 1 mg/kg, sc measured after 1 hr by LC-MS/MS analysis. The class given is ADME, organism-based. As to conditions: in vivo. Summed up: as §2

On to `Cc1cc2c(cc1Cc1ccc(-c3cocn3)cc1)C(=O)N([C@H]1CCOC[C@@H]1O)C2`, for which the Kp in data set [1] was found to be 0.2. The efflux ratio in the data set on MDR1 was 11. Moreover, the EC50 is 47 nM in [2] and more than 10000 nM in [7]. Besides, the Ratio in data set [3] was 100. Also, the affinity in data set [4] corresponds to a Ki of 16 nM. The Activity result in the data set with Canis familiaris [5] was “Toxic”; with Canis familiaris [6], “Toxic”; with Canis familiaris [10], “Toxic”; in the data set on Mus musculus, “Active”; in data set [11] it was 23%. Also, the “Cp(f)” value in the data set with Plasma [8] is 130 nM; in the data set with Plasma [14], 200 nM. In data set [9], the “Ratio EC50” value is more than 200. In [12], the CLint scaled is less than 8 mL/min/kg. Moreover, the fCmax in the data set on Canis familiaris [13] is reported as 303 nM; in the data set with Rattus norvegicus it was 1507 nM. In addition, in [15], the solubility thermodynamic was determined as 39.7 µg/mL (≈ 98.2 µM). The “Drug uptake(free)” value with Brain came out at 14 nM.

For orientation: efflux ratio means the permeability from basolateral to apical divided by that in the opposite direction, in the common usage. As a reminder, the EC50 is the concentration that produces a half-maximal response. For orientation: Ki means a measure of affinity in units of concentration, obtained from inhibition or displacement. Read a high Ki as lower affinity.
